# An excerpt weighted towards active compounds, which were near 9.6% of everything screened.
# TNAP inh no acc – inhibitors of human TNAP without phosphate acceptor; P05186; purified TNAP, CDP-star luminescence, 30 min; inhibition, % at 20 µM; hit rate 0.26% among 200,000;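 active means tissue-nonspecific alkaline phosphatase inhibition above about 50% at 20 µM in the single-dose screen, limit read from the data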;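 further: 0% = DMSO negative control and 100% = EDTA positive control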
# Target sequence (P05186 whole entry, looked up): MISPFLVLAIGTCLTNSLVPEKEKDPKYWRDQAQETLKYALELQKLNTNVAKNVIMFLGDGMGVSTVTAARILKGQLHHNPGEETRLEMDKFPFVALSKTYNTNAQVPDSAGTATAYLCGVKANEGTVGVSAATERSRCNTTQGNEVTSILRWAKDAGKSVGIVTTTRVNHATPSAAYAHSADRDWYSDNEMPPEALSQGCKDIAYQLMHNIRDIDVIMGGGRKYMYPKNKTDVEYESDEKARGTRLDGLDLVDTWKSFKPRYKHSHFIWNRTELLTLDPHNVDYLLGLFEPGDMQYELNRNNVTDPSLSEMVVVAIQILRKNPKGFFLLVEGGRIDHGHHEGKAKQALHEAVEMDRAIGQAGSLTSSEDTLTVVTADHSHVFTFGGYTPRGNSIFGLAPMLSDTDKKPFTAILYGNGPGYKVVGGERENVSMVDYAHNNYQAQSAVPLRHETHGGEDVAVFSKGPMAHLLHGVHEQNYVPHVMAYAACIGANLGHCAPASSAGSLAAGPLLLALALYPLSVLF
# Lmaj promast – reduces viability of Leishmania major promastigotes; resazurin fluorescence viability; AID 1063; hit rate 9% among 200,000; inhibition, % at 10 µM; in the data active means inhibition above about 50%;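 further: promastigotes grown with compound for 44 hours at 28 °C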
# TNAP inh hi DEA – inhibitors of human TNAP at high phosphate acceptor concentration; inhibition, % at 20 µM; hit rate 0.03% among 200,000; purified TNAP, CDP-star luminescence, 1 M DEA; P05186;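 active means over 50% inhibition of tissue-nonspecific alkaline phosphatase at 20 µM in the single-dose screen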;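 further: plate controls were DMSO wells for no effect and EDTA-quenched wells as full inhibition for full effect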
# PTEN del growth – PTEN-deleted cell growth suppression; HCT116 PTEN-null viability, CellTiter-Glo, 60 h; stronger effect = lower value; viability, % at 10 µM; hit rate 1.2% among 140,000; AID 827;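 active means viability at or below a set limit, 4 SD under the median of all tested compounds, cut at about 3.7% in these data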;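 further: PTEN knockout HCT116 line with beta catenin targeted HCT116 as companion control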
# TNAP act hiacc – activators of human TNAP at high phosphate acceptor concentration; purified TNAP, CDP-star luminescence, 1 M DEA, 30 min; stronger effect = higher value; 0 = EDTA background, 1 = DMSO-only activity; activation factor at 20 µM; AID 1136; 200,000 tested, under 10 active; P05186;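 active means activation factor at least 2 at 20 µM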
#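 Control set: EDTA negative control, DMSO positive control / Assay system: human TNAP / Quantity: TNAP 1/800 final / Evaluation: TNAP activation factor scaled between EDTA and DMSO control wells / Measured by: luminescent substrate turnover signal / Compound dosing: one dose, 20 µM / Times: 30 min enzyme reaction at room temperature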
# bCat KO growth – beta-catenin-lacking colon tumor cell growth suppression. viability, % at 10 µM. HCT116 beta-catenin knockout viability, CellTiter-Glo, 60 h; stronger effect = lower value. hit rate 1.5% among 140,000;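 active means viability at or under a set limit, the compound median less 4 SD, cut at about 6% in these data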;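 further: 0% = Hyamine 1622 control at 20 µM and 100% = untreated cell control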
# The depositor's hits bear a star; . = no result shown.
SMILES,TNAP inh no acc,Lmaj promast,TNAP inh hi DEA,PTEN del growth,TNAP act hiacc,bCat KO growth
COc1ccc(C(=O)Cc2cc(OC)c(OC)cc2C(=O)c2ccccc2F)cc1OC,-8,5,-6,.,1.1,.
C#CC1(NC(=O)NC(C)C)CCCCC1,-18,-6,-10,.,1.1,.
Cc1nc(C)c(-c2nnc(-c3ccc(C(C)(C)C)cc3)o2)cc1C(=O)NN,-13,-1,1,85,1,89
COc1cccc(N2CCN(C3C4CC5CC(C4)CC3C5)CC2)c1 (stereo unspecified),-6,2,-3,87,1,79
C=CCn1c(=O)/c(=C/c2ccc(Cl)cc2)s/c1=C(/C#N)c1nnc2n1CCCCC2,2,94*,-4,46,1,48
O=C(CNC(=O)c1ccc(S(=O)(=O)N2CCCC2)cc1)N/N=C/c1ccccc1,-15,87*,1,88,1,87
CCC(C)(C)n1nnnc1C(c1ccccc1)N1CCN(Cc2ccccc2)CC1 (stereo unspecified),-5,8,-4,.,1,.
Cc1no[n+]([O-])c1COc1ccc(/C=N/n2nnnc2N)cc1,-10,57*,-6,80,1.1,84
COc1cc(/C=N/OCC(=O)NC2CCCCC2C)ccc1OCc1ccc(Cl)cc1 (stereo unspecified),-6,83*,-6,18,1.1,11
Cc1ccc(CCNC(=O)c2ccc(CS(=O)(=O)Cc3ccccc3F)o2)cc1,13,75*,-1,77,1,83
O=C(COC(=O)c1cccnc1Cl)Nc1ccc2c(c1)OCCO2,-5,4,-4,.,1,.
NNc1nc2c(-c3ccc(F)cc3)nnn2c2ccccc12,-16,97*,-1,.,1,.
O=C(Cn1c(O)c(/C=C2\C=Nc3ccccc32)sc1=O)N1CCOCC1,-10,-3,-2,.,1,.
CC(=O)N1N=C(c2ccccc2)OC1c1ccc([N+](=O)[O-])s1 (stereo unspecified),-7,100*,-3,.,1,.
Clc1ccccc1CN1CCN(CCCc2ccccc2)CC1,-8,93*,-2,.,1,.
Cc1nc(CSc2ccccc2)cc(=O)[nH]1,-2,-8,-3,.,1,.
O=C(NC1CCCCC1)Oc1cccc2ccccc12,-10,-1,-8,.,1.1,.
CCN(c1ccccc1)S(=O)(=O)c1ccc(OC)c(NC(=O)CNCC(C)O)c1 (stereo unspecified),-14,64*,0,91,1,85
C/C(CCN1CCCCc2nc(C)c(C)cc21)=N\OC[C@@H](O)[C@H]1O[C@@H]2OC(C)(C)O[C@@H]2[C@H]1O,-8,-8,-1,98,1,100
CCN(CC)S(=O)(=O)c1cccc(NC(=O)c2cc(-c3cccs3)nn2-c2ccccc2)c1,-23,98*,-2,87,1,98
CN(C)CCCOc1ccc2c(c1)Sc1ccccc1CC2=O,10,100*,1,77,1,72
CCn1c(C)nc2cc(C(=O)NNC(=O)c3ccc(Cl)nc3)ccc21,-30,-5,1,.,1,.
O=c1c2ccccc2nc(COc2ccccc2)n1/N=C/c1c[nH]c2ccccc12,11,3,-2,59,1,51
Cc1nc2c3cnn(-c4ccccc4)c3ncn2n1,54*,28,-2,101,1,92
CCn1c2ccccc2c2cc(N=C3SC(CC(=O)Nc4ccccc4OC)C(=O)N3CCOC)ccc21 (stereo unspecified),-11,18,-2,70,1,80
SMILES,TNAP inh no acc,Lmaj promast,TNAP inh hi DEA,PTEN del growth,TNAP act hiacc,bCat KO growth
COc1ccc(S(=O)(=O)Nc2ccc(NC(C)=O)cc2)cc1[N+](=O)[O-],-4,0,-1,.,1,.
Cc1nn(-c2ccccc2)c(C)c1/C=N/NC(=O)c1cc(-c2ccc(Cl)s2)[nH]n1,67*,45,7,7,0.9,10
O=C(COc1ccc(Br)cc1CNCCCN1CCOCC1)Nc1ccccc1,-7,91*,-8,69,1.1,78
CC1CCN(C(=S)c2cn(Cc3cccc(F)c3)c3ccccc23)CC1,-5,67*,-2,84,1,93
COc1cc(OC)cc(C(=O)N[C@H](C(=O)OCC(=O)Nc2ccc(C(N)=O)cc2)C(C)C)c1,-3,56*,-3,92,1,101
CCCCNC(=O)Cn1nc([N+](=O)[O-])c([N+](=O)[O-])c1C,-1,79*,-1,94,1,77
O=C1C2CC=CCC2C(=O)N1c1n[nH]c(CCc2ccccc2)n1 (stereo unspecified),79*,-5,2,91,1,89
Cc1ccc(NC(=O)CCn2nnc3ccccc32)cc1,-6,1,-3,.,1,.
Cc1cc(C)n(C(=O)CNC(=O)/C=C/c2ccccc2)n1,-2,-8,-3,.,1,.
C=CCc1cccc(/C=N/NC(=O)c2ccccc2Br)c1O,11,9,1,.,1,.
O=S(=O)(c1ccccc1)c1cnn(-c2ccccc2)c1-c1ccc(F)cc1,-14,50*,-8,69,1.1,72
COc1ccccc1/C=C/C(=O)NCC(=O)N1CCC(N(C)C2CCCC2)CC1,3,7,6,.,0.9,.
COCCn1c(SCC(=O)Nc2cc(C(C)(C)C)nn2-c2ccccc2)nc2ccccc2c1=O,-8,54*,2,47,1,67
CC(C)OC(=O)c1c(NC(=O)CCn2nnc3ccccc32)sc2c1CCCC2,4,28,3,99,1,90
N#C/C(C(N)=O)=c1/ccc2c(c1)N1C3=C(CCCC3)CC3CCCCC31N=2 (stereo unspecified),20,74*,26,9,0.7,10
COC(=O)c1ccc(NC(=O)c2ccccc2N(C)S(=O)(=O)c2ccccc2)cc1,-11,4,-25,94,1.3,89
CCCn1c(CCC(=O)Nc2ccccc2Cc2ccccc2)nc2cc(S(=O)(=O)N3CCOCC3)ccc21,-11,22,0,70,1,63
CN(C)c1nnnn1-c1ccccc1Oc1ncc(C(F)(F)F)cc1Cl,-7,-1,-3,.,1,.
CC(C)NC(=O)C12CC3CC(C1)CC(n1cnc(Cl)n1)(C3)C2,-11,-6,0,88,1,96
O=C(CCc1nnc(CCCc2ccccc2)o1)NC(C1CC1)C1CC1,-10,-5,-3,.,1,.
Cc1c(N2C(=O)C(=O)/C(=C(/O)c3ccc(Cl)cc3)C2c2ccccc2)c(=O)n(-c2ccccc2)n1C (stereo unspecified),-11,-8,3,95,1,95
COC(=O)c1ccc(CN2CCN(C3CCCC3)C(CCO)C2)cc1 (stereo unspecified),-12,56*,-5,.,1,.
COc1cc(/C=C/C(=O)Nc2nc3ccc(S(=O)(=O)NC(C)C)cc3s2)cc(OC)c1OC,-10,22,-7,95,1.1,91
CN1CCN(Cc2cc(=O)oc3cc4c(cc23)CCC4)CC1,-13,65*,-8,92,1.1,79
